Laboratory results as given in ChEMBL document CHEMBL3393034, “Discovery of piperidine ethers as selective orexin receptor antagonists (SORAs) inspired by filorexant” (Bioorg Med Chem Lett, 2015).
≈ marks a conversion by molar mass, not a printed value. Calls of active or inactive are those of the source. The rule behind the calls is not given here.

Key:
Orexin receptor type 2 [1] = target: T1, Orexin receptor type 2 (Homo sapiens, UniProt O43614); test: Antagonist activity at human OX2R by radioligand displacement assay
T1 sequence (O43614 whole entry): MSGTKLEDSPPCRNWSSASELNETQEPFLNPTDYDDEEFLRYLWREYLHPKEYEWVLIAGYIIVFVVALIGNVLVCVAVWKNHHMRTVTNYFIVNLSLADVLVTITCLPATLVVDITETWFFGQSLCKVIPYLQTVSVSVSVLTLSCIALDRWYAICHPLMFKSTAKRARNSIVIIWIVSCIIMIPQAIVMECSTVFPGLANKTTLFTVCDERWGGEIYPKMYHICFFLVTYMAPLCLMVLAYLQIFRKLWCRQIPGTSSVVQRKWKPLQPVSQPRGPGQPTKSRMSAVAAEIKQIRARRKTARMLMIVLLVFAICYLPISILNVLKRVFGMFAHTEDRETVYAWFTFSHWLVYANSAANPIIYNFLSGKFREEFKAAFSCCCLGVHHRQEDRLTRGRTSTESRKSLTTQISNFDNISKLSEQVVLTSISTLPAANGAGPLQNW
Outline: (§1)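 Radioligand-displacement binding assay at the human orexin receptor; affinity expressed as Ki; data for racemates unless otherwise noted.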

[2] = target: T2, Orexin/Hypocretin receptor type 1 (Homo sapiens, UniProt O43613); test: Antagonist activity at human OX1R by radioligand displacement assay; outline: as §1
T2 sequence (O43613 whole entry): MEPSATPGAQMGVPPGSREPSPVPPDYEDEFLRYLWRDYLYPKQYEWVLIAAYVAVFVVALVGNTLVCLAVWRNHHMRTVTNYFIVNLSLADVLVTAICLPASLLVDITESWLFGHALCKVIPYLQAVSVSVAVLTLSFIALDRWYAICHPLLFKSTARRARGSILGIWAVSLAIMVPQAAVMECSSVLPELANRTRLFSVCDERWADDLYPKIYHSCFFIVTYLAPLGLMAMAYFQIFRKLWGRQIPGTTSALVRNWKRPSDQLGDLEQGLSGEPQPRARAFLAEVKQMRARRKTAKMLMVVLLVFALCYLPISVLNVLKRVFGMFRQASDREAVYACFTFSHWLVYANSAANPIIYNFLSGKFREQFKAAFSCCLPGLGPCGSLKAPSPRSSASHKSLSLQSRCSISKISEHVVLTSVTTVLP

Homo sapiens = organism: Homo sapiens; test: Selectivity ratio of Ki for human OX1R to Ki for human OX2R
Outline: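 Selectivity index for OX2R over OX1R, calculated from radioligand-displacement binding Ki values at the two human receptors.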

Orexin receptor type 2 [3] = target: T1, Orexin receptor type 2; test: Antagonist activity at human OX2R by FLIPR assay
Outline: (§2)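 Functional FLIPR readout in CHO cells engineered to overexpress the human orexin receptor; antagonism expressed as IC50.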

[4] = target: T2, Orexin/Hypocretin receptor type 1; test: Antagonist activity at human OX1R by FLIPR assay; outline: as §2
[5] = Lipophilicity, log D of the compound by HPLC analysis; assay type: physicochemical
[6] = Fraction unbound in human plasma; assay type: ADME, cell-free
[7] = Fraction unbound in rat plasma; assay type: ADME, cell-free
[8] = Plasma protein binding in human; assay type: ADME, cell-free; conditions: read-out: PPB (converted)
[9] = Plasma protein binding in rat; assay type: ADME, cell-free; conditions: read-out: PPB (converted)
[10] = Aqueous solubility of the compound at pH 2; assay type: physicochemical; conditions: aqueous medium
[11] = Aqueous solubility of the compound at pH 7; assay type: physicochemical; conditions: aqueous medium
[12] = Clearance in Sprague-Dawley rat at 2 mg/kg, iv; assay type: ADME, organism-based; set-up: dose 2 mg/kg, route intravenous; conditions: in vivo
Outline: (§3)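 Sprague–Dawley rats were dosed intravenously at 2 mg/kg and orally at 10 mg/kg. Readouts were clearance (mL/min/kg), terminal half-life, plasma AUC (µM•h) and oral bioavailability (%).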

[13] = Clearance in beagle dog at 0.125 mg/kg, iv; assay type: ADME, organism-based, Canis lupus familiaris; set-up: dose 0.125 mg/kg, route intravenous; conditions: in vivo
Outline: (§4)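 Beagle dogs were dosed intravenously at 0.125 mg/kg and orally at 3 mg/kg. Readouts were clearance (mL/min/kg), terminal half-life, and oral AUC (µM•h), Cmax (µM), Tmax (h) and bioavailability (%).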

[14] = Half life in Sprague-Dawley rat at 2 mg/kg, iv; assay type: ADME, organism-based; set-up: dose 2 mg/kg, route intravenous; conditions: in vivo; outline: as §3
[15] = Half life in beagle dog at 0.125 mg/kg, iv; assay type: ADME, organism-based, Canis lupus familiaris; set-up: dose 0.125 mg/kg, route intravenous; conditions: in vivo; outline: as §4
[16] = AUC in Sprague-Dawley rat at 10 mg/kg, po; assay type: ADME, organism-based; set-up: dose 10 mg/kg, route oral; conditions: plasma; outline: as §3
[17] = AUC in beagle dog at 3 mg/kg, po; assay type: ADME, organism-based, Canis lupus familiaris; set-up: dose 3 mg/kg, route oral; conditions: plasma; outline: as §4
[18] = Cmax in beagle dog at 3 mg/kg, po; assay type: ADME, organism-based, Canis lupus familiaris; set-up: dose 3 mg/kg, route oral; conditions: in vivo; outline: as §4
[19] = Tmax in beagle dog at 3 mg/kg, po; assay type: ADME, organism-based, Canis lupus familiaris; set-up: dose 3 mg/kg, route oral; conditions: in vivo; outline: as §4
[20] = Oral bioavailability in Sprague-Dawley rat at 10 mg/kg; assay type: ADME, organism-based; conditions: in vivo; outline: as §3
[21] = Oral bioavailability in beagle dog at 3 mg/kg; assay type: ADME, organism-based, Canis lupus familiaris; conditions: in vivo; outline: as §4
Rattus norvegicus [22] = test: Ex vivo receptor occupancy of OX2R in rat at 30 mg/kg, po after 30 mins; assay type: functional
Outline: (§5)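 Rats received a single 30 mg/kg oral dose. Receptor occupancy, plasma level and CSF level were determined at t = 30 min.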

[23] = Plasma concentration in rat at 30 mg/kg, po after 30 mins; assay type: ADME, organism-based; set-up: dose 30 mg/kg, route oral; outline: as §5
[24] = Drug uptake in rat CSF at 30 mg/kg, po after 30 mins; assay type: ADME, organism-based; set-up: dose 30 mg/kg, route oral; conditions: cerebrospinal fluid, read-out: Drug uptake; outline: as §5
P-gp = test: Binding affinity to human P-gp assessed as apparent passive permeability; assay type: ADME; conditions: not told
Rattus norvegicus [25] = test: Effect on sleep-wake cycle in rat assessed as change in active wake at 30 mg/kg, po after 30 mins relative to vehicle-treated control; assay type: functional, organism-based; set-up: dose 30 mg/kg
Outline: (§6)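 EEG-telemetry in rats, 30 mg/kg oral versus vehicle (20% vitamin E TPGS). Dosing was at 09:00 in the active phase (ZT 17:00, 7 h before lights on), recorded from 30 min pre-dose to 2 h post-dose. Active wake, light, delta and REM sleep were scored as means in 10-min bins. Balanced crossover over 3 consecutive days, N=6.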

Rattus norvegicus [26] = test: Effect on sleep-wake cycle in rat assessed as increase in delta sleep at 30 mg/kg, po after 30 mins relative to vehicle-treated control; assay type: functional, organism-based; set-up: dose 30 mg/kg; outline: as §6
Rattus norvegicus [27] = test: Effect on sleep-wake cycle in rat assessed as increase in REM sleep at 30 mg/kg, po after 30 mins relative to vehicle-treated control; assay type: functional, organism-based; set-up: dose 30 mg/kg; outline: as §6
[28] = AUC in Sprague-Dawley rat at 30 mg/kg, po; conditions: plasma
[29] = Cmax in Sprague-Dawley rat at 30 mg/kg, po; conditions: in vivo
[30] = Tmax in Sprague-Dawley rat at 30 mg/kg, po; conditions: in vivo
[31] = Oral bioavailability in Sprague-Dawley rat at 30 mg/kg; conditions: in vivo

CC1CCC(Oc2cc(C(F)(F)F)nc3ccccc23)CN1C(=O)c1ccccc1-n1nccn1 (racemic)
Ki (Orexin receptor type 2 [1]): 149 nM

CC1CCC(Oc2c(Br)cnc3ccccc23)CN1C(=O)c1ccccc1-n1nccn1 (racemic)
Ki (Orexin receptor type 2 [1]): 180 nM

CC1CCC(Oc2ccnc3ccc(Br)cc23)CN1C(=O)c1ccccc1-n1nccn1 (racemic)
Ki (Orexin receptor type 2 [1]): 5.2 nM
Ki [2]: 470 nM
Ratio Ki (Homo sapiens): 90

COc1cnc(O[C@@H]2CC[C@@H](C)N(C(=O)c3ccccc3-n3nccn3)C2)c2ccccc12
Ki (Orexin receptor type 2 [1]): 0.24 nM
Ki [2]: 0.41 nM

CC1CCC(Oc2cccc3cccnc23)CN1C(=O)c1ccccc1-n1nccn1 (racemic)
Ki (Orexin receptor type 2 [1]): 9.8 nM
Ki [2]: 760 nM
Ratio Ki (Homo sapiens): 78

CC1CCC(Oc2cccc3ncccc23)CN1C(=O)c1ccccc1-n1nccn1 (racemic)
Ki (Orexin receptor type 2 [1]): 5.1 nM
Ki [2]: 1030 nM
Ratio Ki (Homo sapiens): 202

Cc1ccc(-n2nccn2)c(C(=O)N2CCCC(Oc3cccc4ccccc34)C2)c1 (stereo unspecified)
Ki (Orexin receptor type 2 [1]): 18 nM
Ki [2]: 9 nM
Ratio Ki (Homo sapiens): 0.5

CC1CCC(Oc2ccnc3ccccc23)CN1C(=O)c1ccccc1-n1nccn1 (racemic)
Ki (Orexin receptor type 2 [1]): 6.8 nM
Ki [2]: 2700 nM
Ratio Ki (Homo sapiens): 397

CC1CCC(Oc2cccc3cnccc23)CN1C(=O)c1ccccc1-n1nccn1 (racemic)
Ki (Orexin receptor type 2 [1]): 7.5 nM
Ki [2]: 415 nM
Ratio Ki (Homo sapiens): 55

Cc1ccc(-n2nccn2)c(C(=O)N2C[C@H](Oc3cccc4ccccc34)CC[C@H]2C)c1 (relative stereo)
Ki (Orexin receptor type 2 [1]): 1 nM
Ki [2]: 13 nM
Ratio Ki (Homo sapiens): 13

Cc1ccc(-n2nccn2)c(C(=O)N2CCCC(Oc3ccc(F)c(C)c3)C2)c1 (stereo unspecified)
Ki (Orexin receptor type 2 [1]): 55 nM
Ki [2]: 106 nM
Ratio Ki (Homo sapiens): 2

CC1CCC(Oc2cccc3ccncc23)CN1C(=O)c1ccccc1-n1nccn1 (racemic)
Ki (Orexin receptor type 2 [1]): 9.3 nM
Ki [2]: 900 nM
Ratio Ki (Homo sapiens): 97

CC1CCC(Oc2ccnc3c(Br)cccc23)CN1C(=O)c1ccccc1-n1nccn1 (racemic)
Ki (Orexin receptor type 2 [1]): 2.6 nM
Ki [2]: 1100 nM
Ratio Ki (Homo sapiens): 423

CC1CCC(Oc2ccnc3c(Cl)cccc23)CN1C(=O)c1ccccc1-n1nccn1 (racemic)
Ki (Orexin receptor type 2 [1]): 0.9 nM
Ki [2]: 510 nM
Ratio Ki (Homo sapiens): 567

C[C@@H]1CC[C@@H](Oc2ccnc3c(F)cccc23)CN1C(=O)c1ccccc1-n1nccn1
Ki (Orexin receptor type 2 [1]): 0.6 nM
Ki [2]: 965 nM
IC50 (Orexin receptor type 2 [3]): 18 nM
IC50 [4]: 3910 nM
logD [5]: 2.35
fraction unbound [6]: 0.03
fraction unbound [7]: 0.03
fraction unbound [8]: 0.029
fraction unbound [9]: 0.04
solubility [10]: 182 µM (≈ 78.5 µg/mL)
solubility [11]: 161 µM (≈ 69.5 µg/mL)
clearance [12]: 22.5 mL/min/kg
clearance [13]: 6.2 mL/min/kg
half-life [14]: 24 min
half-life [15]: 42 min
AUC [16]: 3.9 µM·h
AUC [17]: 16 µM·h
Cmax [18]: 5.65 µM
Tmax [19]: 22.8 min
bioavailability [20]: 19%
bioavailability [21]: 60%
Occ (Rattus norvegicus [22]): 72%
concentration at 0.5 h [23]: 9.5 µM
concentration at 0.5 h [24]: 0.339 µM
Papp (P-gp): 34 ×10⁻⁶ cm/s
Activity (Rattus norvegicus [25]): Active
Activity (Rattus norvegicus [26]): Active
Activity (Rattus norvegicus [27]): Active
AUC [28]: 30.1 µM·h
Cmax [29]: 15.7 µM
Tmax [30]: 30 min
bioavailability [31]: 50%

O=C(c1ccccc1-n1nccn1)N1CCC(F)(F)[C@@H](Oc2ccc3ccccc3n2)C1
Ki (Orexin receptor type 2 [1]): 521 nM
Ki [2]: 1.3 nM

C[C@@H]1CC[C@@H](Oc2ccnc3c(F)cccc23)CN1C(=O)c1ccccc1-c1ncccn1
Ki (Orexin receptor type 2 [1]): 0.8 nM
Ki [2]: 1200 nM
Ratio Ki (Homo sapiens): 1500

C[C@@H]1CC[C@@H](Oc2nccc3ccccc23)CN1C(=O)c1ccccc1-n1nccn1 (relative stereo)
Ki (Orexin receptor type 2 [1]): 0.3 nM

Cc1cc(OC2CCC(C)N(C(=O)c3ccccc3-n3nccn3)C2)c2ccccc2n1 (racemic)
Ki (Orexin receptor type 2 [1]): 28.9 nM
Ki [2]: 3600 nM
Ratio Ki (Homo sapiens): 125

C[C@@H]1CC[C@@H](Oc2ccnc3c(F)cccc23)CN1C(=O)c1ccccc1N(C)C
Ki (Orexin receptor type 2 [1]): 370 nM

C[C@@H]1CC[C@@H](Oc2ccnc3c(F)cccc23)CN1C(=O)c1ccccc1-c1cccnc1
Ki (Orexin receptor type 2 [1]): 63 nM
Ki [2]: 19000 nM
Ratio Ki (Homo sapiens): 302

Cc1ccc(-n2nccn2)c(C(=O)N2CCCC(COc3ccc(F)c(C)c3)C2)c1 (stereo unspecified)
Ki (Orexin receptor type 2 [1]): 8.9 nM
Ki [2]: 5.5 nM
Ratio Ki (Homo sapiens): 0.6

CC1CCC(Oc2ccnc3c(F)cccc23)CN1C(=O)c1ccccc1-n1nccn1 (racemic)
Ki (Orexin receptor type 2 [1]): 1.3 nM
Ki [2]: 910 nM

Cc1ccc(-c2ncccn2)c(C(=O)N2C[C@H](COc3ccc(F)cn3)CC[C@H]2C)c1 [FILOREXANT]
Ki [2]: 2.9 nM
IC50 (Orexin receptor type 2 [3]): 17 nM
IC50 [4]: 16 nM
Ratio Ki (Homo sapiens): 9
